The results in this text go back to ChEMBL document CHEMBL2163220 (J Med Chem, 2012).

Molecules are shown by their SMILES. Activity calls are given as the source filed them. No cut-off for these calls is given here.

What all share (format): functional, cell-based
The test system of one test is PC-3. The test can be described thus: Antagonist activity at androgen receptor T887A mutant expressed in human PC3 cells assessed as reduction in DHT-induced receptor transactivation at 0.1 to 1 uM by luciferase reporter gene assay. The gist of the method: (§1)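 Full-length wild-type or mutant AR plasmid transiently transfected into PC-3 cells with MMTV-luc and Renilla luciferase reporters. Cells treated with DMSO vehicle or compound at 0.1 and 1 μM, alone or with 0.1 nM DHT. Luciferase read as relative luciferase units. Run in triplicate.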
In general terms: A reporter such as luciferase makes a cellular process visible.

Test [1] relates to T1, Androgen receptor (Homo sapiens), P10275 [H875Y].
T1 sequence (whole entry): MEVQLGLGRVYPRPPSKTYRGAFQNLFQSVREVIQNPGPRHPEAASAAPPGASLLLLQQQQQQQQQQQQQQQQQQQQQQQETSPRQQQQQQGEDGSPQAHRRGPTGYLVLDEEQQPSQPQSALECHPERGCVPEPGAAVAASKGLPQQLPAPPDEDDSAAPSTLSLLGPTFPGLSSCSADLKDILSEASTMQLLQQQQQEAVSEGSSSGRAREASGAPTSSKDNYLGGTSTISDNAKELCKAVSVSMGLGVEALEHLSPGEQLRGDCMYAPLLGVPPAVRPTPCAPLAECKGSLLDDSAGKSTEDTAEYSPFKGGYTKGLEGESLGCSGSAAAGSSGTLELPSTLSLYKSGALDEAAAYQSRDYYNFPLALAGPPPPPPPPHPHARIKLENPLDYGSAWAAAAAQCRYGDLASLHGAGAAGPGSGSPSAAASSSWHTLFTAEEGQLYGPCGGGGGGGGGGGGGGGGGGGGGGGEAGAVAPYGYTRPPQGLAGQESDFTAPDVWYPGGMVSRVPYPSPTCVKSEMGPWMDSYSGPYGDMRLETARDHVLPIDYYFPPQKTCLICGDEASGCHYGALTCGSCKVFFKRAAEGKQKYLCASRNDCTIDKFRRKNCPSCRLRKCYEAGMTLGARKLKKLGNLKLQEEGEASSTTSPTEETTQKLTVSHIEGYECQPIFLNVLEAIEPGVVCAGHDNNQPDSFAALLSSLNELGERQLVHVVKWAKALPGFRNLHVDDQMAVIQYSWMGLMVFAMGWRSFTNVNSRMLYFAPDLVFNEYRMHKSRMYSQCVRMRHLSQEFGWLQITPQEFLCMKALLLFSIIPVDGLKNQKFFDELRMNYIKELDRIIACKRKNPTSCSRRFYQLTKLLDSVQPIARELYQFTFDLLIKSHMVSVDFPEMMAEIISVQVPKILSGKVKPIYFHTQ
The test can be described thus: Antagonist activity at androgen receptor H874Y mutant expressed in human PC3 cells assessed as reduction in DHT-induced receptor transactivation at 0.1 to 1 uM by luciferase reporter gene assay. Particulars: PC-3. The gist of the method:
as §1

The test system is the same in test [2]. The test is described as follows: Agonist activity at androgen receptor H874Y mutant expressed in human PC3 cells assessed as stimulation of receptor transactivation at 0.1 to 1 uM by luciferase reporter gene assay. Conditions: PC-3. The gist of the method: as §1

With `Cc1coc2c1C(=O)C(=O)c1c-2ccc2c1CCCC2(C)C` [TANSHINONE IIA], in the test on PC-3, the result was Active. In addition, the outcome in test [1] and in test [2] was inactive.
